Laboratory results published in ChEMBL document CHEMBL1811814, “Synthesis and evaluation of indole, pyrazole, chromone and pyrimidine based conjugates for tumor growth inhibitory activities--development of highly efficacious cytotoxic agents” (Eur J Med Chem, 2010).

Legend:
Type in all cases: functional
[1] = tested on: MDA-MB-468; experiment: Growth inhibition of human MDA-MB-468 cells
[2] = tested on: OVCAR-4; experiment: Growth inhibition of human OVCAR4 cells
[3] = tested on: HOP-62; experiment: Growth inhibition of human HOP62 cells assessed tumor cell growth at 10^-5 M; parameters: scale not given: the % may be the effect or the level left
Method in brief: (§1)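 NCI 60-human-tumor-cell-line panel screen. Each compound was tested at a single concentration of 10^-5 M, and percent growth of tumor cells was recorded for each cell line. Growth inhibition was expressed from these percent-growth values.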

[4] = tested on: CAKI-1; experiment: Growth inhibition of human Caki1 cells
[5] = tested on: SNB-75; experiment: Growth inhibition of human SNB75 cells
[6] = tested on: EKVX; experiment: Growth inhibition of human EKVX cells
[7] = tested on: NCI-H226; experiment: Growth inhibition of human NCI-H226 cells assessed tumor cell growth at 10^-5 M; parameters: scale not given: the % may be the effect or the level left; method in brief: as §1
[8] = Growth inhibition of human RPMI8266 cells
[9] = tested on: NCI/ADR-RES; experiment: Growth inhibition of human NCI/ADR-RES cells assessed tumor cell growth at 10^-5 M; parameters: scale not given: the % may be the effect or the level left; method in brief: as §1
[10] = tested on: CCRF-CEM; experiment: Growth inhibition of human CCRF-CEM cells assessed tumor cell growth at 10^-5 M; parameters: scale not given: the % may be the effect or the level left; method in brief: as §1
[11] = tested on: MDA-MB-468; experiment: Growth inhibition of human MDA-MB-468 cells assessed tumor cell growth at 10^-5 M; parameters: scale not given: the % may be the effect or the level left; method in brief: as §1
[12] = tested on: RXF 393; experiment: Growth inhibition of human RXF393 cells
[13] = tested on: SF-268; experiment: Growth inhibition of human SF268 cells assessed tumor cell growth at 10^-5 M; parameters: scale not given: the % may be the effect or the level left; method in brief: as §1
[14] = tested on: UO-31; experiment: Growth inhibition of human UO31 cells assessed tumor cell growth at 10^-5 M; parameters: scale not given: the % may be the effect or the level left
Method in brief: (§2)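 Single-dose screen at 10^-5 M across the 60 human tumor cell line panel, run to NCI standards. The value is the percent growth of each cell line in the presence of compound. Compounds active at this dose moved on to five-concentration testing (10^-4 to 10^-8 M).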

[15] = tested on: ACHN; experiment: Growth inhibition of human ACHN cells
[16] = tested on: IGROV-1; experiment: Growth inhibition of human IGROV1 cells assessed tumor cell growth at 10^-5 M; parameters: scale not given: the % may be the effect or the level left; method in brief: as §1
[17] = tested on: T47D; experiment: Growth inhibition of human T47D cells assessed tumor cell growth at 10^-5 M; parameters: scale not given: the % may be the effect or the level left; method in brief: as §2
[18] = tested on: HT-29; experiment: Growth inhibition of human HT-29 cells
[19] = tested on: SK-MEL-28; experiment: Growth inhibition of human SK-MEL-28 cells assessed tumor cell growth at 10^-5 M; parameters: scale not given: the % may be the effect or the level left; method in brief: as §1
[20] = tested on: HL-60(TB); experiment: Growth inhibition of human HL-60(TB) cells assessed tumor cell growth at 10^-5 M; parameters: scale not given: the % may be the effect or the level left
Method in brief: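 HL-60(TB), part of the 60-line panel, tested at a single concentration of 10^-5 M. The read-out is percent tumor cell growth relative to untreated growth.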

[21] = tested on: SK-MEL-5; experiment: Growth inhibition of human SK-MEL-5 cells assessed tumor cell growth at 10^-5 M; parameters: scale not given: the % may be the effect or the level left; method in brief: as §1
[22] = tested on: HCT-15; experiment: Growth inhibition of human HCT15 cells assessed tumor cell growth at 10^-5 M; parameters: scale not given: the % may be the effect or the level left; method in brief: as §1
[23] = tested on: OVCAR-8; experiment: Growth inhibition of human OVCAR8 cells
[24] = tested on: HCC 2998; experiment: Growth inhibition of human HCC2998 cells assessed tumor cell growth at 10^-5 M; parameters: scale not given: the % may be the effect or the level left; method in brief: as §1
[25] = tested on: SW-620; experiment: Growth inhibition of human SW620 cells
[26] = tested on: NCI-H460; experiment: Growth inhibition of human NCI-H460 cells
[27] = tested on: RXF 393; experiment: Growth inhibition of human RXF393 cells assessed tumor cell growth at 10^-5 M; parameters: scale not given: the % may be the effect or the level left; method in brief: as §1
[28] = tested on: LOX IMVI; experiment: Growth inhibition of human LOXIMVI cells assessed tumor cell growth at 10^-5 M; parameters: scale not given: the % may be the effect or the level left; method in brief: as §1
[29] = tested on: SNB-75; experiment: Growth inhibition of human SNB75 cells assessed tumor cell growth at 10^-5 M; parameters: scale not given: the % may be the effect or the level left; method in brief: as §2
[30] = tested on: UACC-257; experiment: Growth inhibition of human UACC257 cells
[31] = tested on: NCI-H23; experiment: Growth inhibition of human NCI-H23 cells assessed tumor cell growth at 10^-5 M; parameters: scale not given: the % may be the effect or the level left; method in brief: as §1
[32] = tested on: UACC-257; experiment: Growth inhibition of human UACC257 cells assessed tumor cell growth at 10^-5 M; parameters: scale not given: the % may be the effect or the level left; method in brief: as §2
[33] = tested on: M14; experiment: Growth inhibition of human M14 cells
[34] = tested on: 786-0; experiment: Growth inhibition of human 786-0 cells assessed tumor cell growth at 10^-5 M; parameters: scale not given: the % may be the effect or the level left; method in brief: as §1
[35] = tested on: CCRF-CEM; experiment: Growth inhibition of human CCRF-CEM cells
[36] = tested on: NCI-H460; experiment: Growth inhibition of human NCI-H460 cells assessed tumor cell growth at 10^-5 M; parameters: scale not given: the % may be the effect or the level left; method in brief: as §1
[37] = tested on: SF-295; experiment: Growth inhibition of human SF295 cells
[38] = tested on: SF-539; experiment: Growth inhibition of human SF539 cells assessed tumor cell growth at 10^-5 M; parameters: scale not given: the % may be the effect or the level left; method in brief: as §1
[39] = tested on: EKVX; experiment: Growth inhibition of human EKVX cells assessed tumor cell growth at 10^-5 M; parameters: scale not given: the % may be the effect or the level left; method in brief: as §1
[40] = tested on: MOLT-4; experiment: Growth inhibition of human MOLT4 cells
[41] = tested on: OVCAR-8; experiment: Growth inhibition of human OVCAR8 cells assessed tumor cell growth at 10^-5 M; parameters: scale not given: the % may be the effect or the level left; method in brief: as §1
[42] = tested on: NCI-H226; experiment: Growth inhibition of human NCI-H226 cells
[43] = tested on: SN12C; experiment: Growth inhibition of human SN12C cells assessed tumor cell growth at 10^-5 M; parameters: scale not given: the % may be the effect or the level left; method in brief: as §1
[44] = tested on: NCI-H322M; experiment: Growth inhibition of human NCI-H322M cells
[45] = tested on: UO-31; experiment: Growth inhibition of human UO31 cells
[46] = tested on: A498; experiment: Growth inhibition of human A498 cells
[47] = tested on: COLO 205; experiment: Growth inhibition of human COLO205 cells assessed tumor cell growth at 10^-5 M; parameters: scale not given: the % may be the effect or the level left; method in brief: as §1
[48] = tested on: PC-3; experiment: Growth inhibition of human PC3 cells
[49] = tested on: DU-145; experiment: Growth inhibition of human DU145 cells
[50] = tested on: CAKI-1; experiment: Growth inhibition of human Caki1 cells assessed tumor cell growth at 10^-5 M; parameters: scale not given: the % may be the effect or the level left; method in brief: as §1
[51] = tested on: SK-MEL-2; experiment: Growth inhibition of human SK-MEL-2 cells assessed tumor cell growth at 10^-5 M; parameters: scale not given: the % may be the effect or the level left; method in brief: as §1
[52] = read-out: LC50 (the source's name)

O=C1/C(=C\c2coc3ccccc3c2=O)c2ccccc2N1c1c(Cl)cccc1Cl
GI50 [1]: 2.4 µM | CC50 [1, 52]: > 100 µM | GI50 [2]: 3.6 µM | CC50 [2, 52]: > 100 µM | Activity [3]: 68.24% | GI50 [4]: 2.4 µM | CC50 [4, 52]: > 100 µM | GI50 [5]: 1.9 µM | CC50 [5, 52]: > 100 µM | GI50 [6]: 2.8 µM | CC50 [6, 52]: > 100 µM | Activity [7]: 90.68% | GI50 [8]: 1.2 µM | CC50 [8, 52]: 69.1 µM | Activity [9]: 36.14% | Activity [10]: 21.08% | Activity [11]: 44.85% | GI50 [12]: 1.8 µM | CC50 [12, 52]: 69.1 µM | Activity [13]: 31.99% | Activity [14]: 42.56% | GI50 [15]: 4.1 µM | CC50 [15, 52]: > 100 µM | Activity [16]: 48.69% | Activity [17]: 30.04% | GI50 [18]: 3 µM | CC50 [18, 52]: > 100 µM | Activity [19]: 47.32% | Activity [20]: 33.76% | Activity [21]: 20.33% | Activity [22]: 24.69% | GI50 [23]: 5.4 µM | CC50 [23, 52]: > 100 µM | Activity [24]: 53% | GI50 [25]: 5.2 µM | CC50 [25, 52]: > 100 µM | GI50 [26]: 2 µM | CC50 [26, 52]: > 100 µM | Activity [27]: 44.09% | Activity [28]: 37.07% | Activity [29]: 62.74% | GI50 [30]: 4.5 µM | CC50 [30, 52]: > 100 µM | Activity [31]: 55.41% | Activity [32]: 61.22% | GI50 [33]: 5.2 µM | CC50 [33, 52]: > 100 µM | Activity [34]: 27.05% | GI50 [35]: 2 µM | CC50 [35, 52]: > 100 µM | Activity [36]: 19.05% | GI50 [37]: 4.2 µM | CC50 [37, 52]: > 100 µM | Activity [38]: 49.4% | Activity [39]: 33.14% | GI50 [40]: 2.9 µM | Activity [41]: 31.58% | GI50 [42]: 20.8 µM | CC50 [42, 52]: > 100 µM | Activity [43]: 59.48% | GI50 [44]: 5.8 µM | CC50 [44, 52]: > 100 µM | GI50 [45]: 1.8 µM | CC50 [45, 52]: > 100 µM | GI50 [46]: 4.3 µM | CC50 [46, 52]: > 100 µM | Activity [47]: 55.33% | GI50 [48]: 1.3 µM | CC50 [48, 52]: > 100 µM | GI50 [49]: 4.6 µM | CC50 [49, 52]: > 100 µM | Activity [50]: -7.88% | Activity [51]: 85.69%
